This note sets out measurements from PubChem BioAssay AID652163 (Broad Institute, 2013).

Molecules are shown by their SMILES. In all, about 360,000 compounds went through this assay and about 500 (0.14%) were called active.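 How the source made its calls: active means mean inhibition of at least 70% across replicates, with every replicate also reaching that level; inconclusive means mean inhibition reaches 70% but some replicates fall short; inactive means mean inhibition below 70%.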 The sample as a whole holds a higher share of actives than the screen did.

The target in this experiment is Protein S100-A4 (Homo sapiens) (UniProt P26447). Description: human S100A4 protein-peptide interaction blockers – biochemical, fluorescence polarization, TAMRA-MyoIIA peptide, primary screen (AID 652163). The note with it: at 10.7 µM, stronger effect = higher value. Put shortly: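 Compound dosing: one dose per compound; test system: human S100A4 monomer with TAMRA-labelled myosin IIA peptide; probe or stimulus: TAMRA-labelled myosin IIA heavy-chain peptide probe, 5 nM; medium: HEPES buffer with Ca2+, pH 7.2; schedule: 5 min incubation before reading; benchmarks: neutral control DMSO, positive control TFP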
Sequence of Protein S100-A4 (Homo sapiens) (P26447 whole entry, looked up): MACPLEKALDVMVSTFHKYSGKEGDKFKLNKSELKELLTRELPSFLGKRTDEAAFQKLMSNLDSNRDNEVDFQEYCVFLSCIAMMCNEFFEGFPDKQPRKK
In the case of `NCC[C@H]1CC[C@H](NC(=O)C2CC2)[C@@H](CO)O1`, the inhibition is 4.1% (inactive). As for `Cc1cccc(S(=O)(=O)N2C[C@H]3[C@@H](c4ccccc42)[C@H](CO)N3Cc2ccc3c(c2)OCO3)c1`, the figure is 7.88% (inactive); as for `CN1CCN(C(=O)C[C@@H]2CC[C@@H]3[C@@H](COc4ccc(NC(=O)c5ccc(F)c(F)c5)cc4C(=O)N3C)O2)CC1`, -20.1% (inactive).

As for `CC(C)[C@@H]1COCn2nncc2CCCC(=O)N1`, the inhibition is -3.23% (inactive). On to `CN1c2ccc([N+](=O)[O-])cc2C(C)(C)C12C=Cc1cc(C(=O)O)ccc1O2` (stereo not given), for which the inhibition was -14.5% (inactive). As for `O=C(NCC1CC1)[C@H]1[C@H](CO)[C@H]2Cn3c(ccc(/C=C/c4ccccc4)c3=O)[C@@H]1N2C(=O)C1CCC1`, the figure is 5.09% (inactive); as for `C[C@@H]1CN([C@@H](C)CO)S(=O)(=O)c2ccc(C#CCC3CCCC3)cc2O[C@H]1CN(C)Cc1ccc(C(=O)O)cc1`, -3.27% (inactive). For `COCC#Cc1cnc2c(c1)C(=O)N([C@@H](C)CO)C[C@@H](C)[C@H](CN(C)C(=O)Nc1ccccc1OC)O2`, the inhibition is 5.05% (inactive). As to `CNC[C@@H]1Oc2ncc(-c3ccc(F)cc3)cc2C(=O)N([C@H](C)CO)C[C@@H]1C`, the inhibition is 6.49% (inactive).

Regarding `C[C@H]1CN([C@@H](C)CO)C(=O)c2cc(C#CC3CCCC3)cnc2O[C@H]1CN(C)C(=O)c1ccncc1`, the inhibition was 11.5% (inactive). As for `CCOc1ccc(N(CC(=O)NCCOc2ccccc2OC)S(=O)(=O)c2ccccc2)cc1`, the figure is 116% (active); as for `COc1ccc2c3c([nH]c2c1)[C@@H](CO)N(C(=O)c1cccc(F)c1)CC31CN(C(C)=O)C1`, -5.37% (inactive).

As to `C[C@@H]1CN([C@@H](C)CO)C(=O)Cc2cc(NS(C)(=O)=O)ccc2O[C@@H]1CN(C)Cc1ccc2c(c1)OCO2`, the inhibition is -41.9% (inactive). Consider `CC(C)NC(=O)N(C)C[C@H]1Oc2ccc(NS(C)(=O)=O)cc2CC(=O)N([C@@H](C)CO)C[C@@H]1C`, for which the inhibition is 6.04% (inactive). To `C[C@H](CO)N1C[C@H](C)[C@@H](CN(C)C(=O)NC2CCCCC2)Oc2ccc(NC(=O)c3ccncc3)cc2CC1=O` belongs 5.06% (inactive); to `CO[C@H]1CN(C)C(=O)c2cc(NS(=O)(=O)c3ccccc3)ccc2OC[C@H](C)NC[C@@H]1C`, -2.03% (inactive); to `CC=Cc1ccc2n(c1=O)C[C@H]1[C@H](CO)[C@@H](C(=O)NCCc3cn(C)cn3)[C@@H]2N1C(=O)CC` (mixture of isomers), -3.21% (inactive). `CCC(=O)N1C[C@H](C)[C@H](OC)CN(C)C(=O)c2ccc(NC(=O)Nc3cccc(F)c3)cc2OC[C@@H]1C`: the inhibition was -17.6% (inactive). Regarding `Cc1noc(C)c1S(=O)(=O)Nc1ccc2c(c1)C(=O)N([C@@H](C)CO)C[C@@H](C)[C@@H](CN(C)S(=O)(=O)c1ccccc1)OCCCC[C@H](C)O2`, the inhibition is -42.8% (inactive).

For `COc1ccc(S(=O)(=O)Nc2ccc3c(c2)C(=O)N([C@@H](C)CO)C[C@H](C)[C@H](CN(C)Cc2ccc4c(c2)OCO4)OCCCC[C@H](C)O3)cc1`, the inhibition was -9.48% (inactive). As for `C[C@@H]1CCCCO[C@@H](CN(C)C(=O)C2CCCCC2)[C@@H](C)CN([C@H](C)CO)C(=O)c2cc(NC(=O)c3ccccc3)ccc2O1`, the figure is 5.47% (inactive); as for `O=C(O)CSc1c2c(nc3cc(C(=O)Nc4cccc(C(F)(F)F)c4)ccc13)CCCC2`, 71.4% (active). `CCCN(C)C[C@@H]1Oc2cc(C#Cc3ccc(F)cc3)ccc2S(=O)(=O)N([C@H](C)CO)C[C@H]1C`: the inhibition was -10.2% (inactive).

As for `COCC#Cc1ccc2c(c1)O[C@H](CN(C)CC1CC1)[C@H](C)CN([C@H](C)CO)S2(=O)=O`, the inhibition was 4.13% (inactive).

Turning to `Cc1ccc(CN(C)C[C@H]2OCc3cn(nn3)CCCC(=O)N([C@@H](C)CO)C[C@H]2C)cc1`, the inhibition is -1.4% (inactive). As for `CCC(=O)Nc1ccc2c(c1)C(=O)N(C)C[C@H](OC)[C@@H](C)CN(C(=O)c1cnccn1)[C@@H](C)CO2`, the figure is 10.3% (inactive). As for `CN(C)C(=O)c1ccc(-c2ccc([C@@H]3[C@H](C#N)N(C(=O)C4CC4)[C@H]3CO)cc2)cc1`, the figure is -6.47% (inactive).

With `CCCC#Cc1ccc([C@H]2[C@@H](CO)N3C(=O)CN(C(=O)c4ccncc4)C[C@@H]23)cc1`, the inhibition was -18.5% (inactive). On to `CCn1c(=S)[nH]c2cc(S(=O)(=O)N3CCOCC3)ccc21`, for which the inhibition is -2.43% (inactive). With `CNS(=O)(=O)c1ccc2c(c1)[nH]c(=S)n2C`, the inhibition is 82.4% (active). To `CO[C@@H]1CN(C)C(=O)c2cc(NC(=O)Nc3ccc4c(c3)OCO4)ccc2OC[C@@H](C)NC[C@@H]1C` belongs -4.97% (inactive); to `O=C(N[C@@H]1CC[C@@H](CCNS(=O)(=O)Cc2ccccc2)O[C@@H]1CO)c1ccccc1F`, 3.62% (inactive). Turning to `COCC#Cc1cnc2c(c1)C(=O)N([C@H](C)CO)C[C@@H](C)[C@@H](CN(C)C(=O)Nc1cccc(F)c1)O2`, the inhibition is -1.97% (inactive). As to `C/C=C/c1ccccc1[C@@H]1[C@@H](CO)N(S(=O)(=O)c2cccc(F)c2)[C@H]1C#N`, the inhibition was 15.1% (inactive).

In the case of `CO[C@@H]1CN(C)C(=O)c2cc(NC(=O)C3CC3)ccc2OC[C@H](C)N(C(=O)CN(C)C)C[C@H]1C`, the inhibition is -3.57% (inactive). As for `CCC(=O)N1CC2(CN(Cc3ccc(Cl)cc3)C2)c2c([nH]c3cc(OC)ccc23)[C@@H]1CO`, the figure is -4.36% (inactive); as for `COc1cccc(S(=O)(=O)N[C@@H]2C=C[C@H](CC(=O)NC3CCC3)O[C@@H]2CO)c1`, 11.1% (inactive); as for `C[C@@H]1CN([C@@H](C)CO)C(=O)c2cc(NS(C)(=O)=O)ccc2O[C@@H]1CN(C)C(=O)Nc1ccccc1`, -7.83% (inactive). As for `CO[C@@H]1CN(C)C(=O)c2ccc(NS(=O)(=O)c3cccc(F)c3)cc2OC[C@H](C)N(C(=O)Cc2cccnc2)C[C@@H]1C`, the figure is 0.669% (inactive). To `COc1ccc(NC(=O)N(C)C[C@@H]2OCCCC[C@@H](C)Oc3ccc(NC(=O)C4CCCCC4)cc3C(=O)N([C@@H](C)CO)C[C@@H]2C)cc1` belongs 2.51% (inactive).

For `O=C(NCC1CC1)[C@@H]1[C@@H](CO)[C@@H]2Cn3c(ccc(-c4ccccc4)c3=O)[C@H]1N2C(=O)C1CC1`, the inhibition was 5.45% (inactive). As for `C[C@@H]1CN([C@H](C)CO)C(=O)c2cc(NC(=O)Cn3cnnn3)ccc2O[C@@H]1CN(C)CC1CC1`, the figure is 13.2% (inactive).

With `C[C@@H]1CN([C@H](C)CO)C(=O)c2cc(NS(=O)(=O)c3cccs3)ccc2O[C@@H](C)CCCCO[C@H]1CN(C)Cc1ccc(C(F)(F)F)cc1`, the inhibition was 15.3% (inactive). Take `Cc1noc(C)c1S(=O)(=O)N(C)C[C@@H]1OCCCC[C@@H](C)Oc2ccc(NS(=O)(=O)c3ccccc3)cc2C(=O)N([C@H](C)CO)C[C@@H]1C`: the inhibition was -6.41% (inactive).

In the case of `CC(C)C#Cc1ccc2c(c1)O[C@@H](CN(C)C(=O)NC(C)C)[C@H](C)CN([C@H](C)CO)S2(=O)=O`, the inhibition is 106% (active). To `COc1ccc(NC(=O)N[C@H]2CC[C@@H](CCNS(=O)(=O)c3cccc(Cl)c3)O[C@H]2CO)cc1` belongs 18.1% (inactive); to `COCCNC(=O)[C@H]1[C@H](CO)[C@H]2Cn3c(ccc(-c4ccccc4F)c3=O)[C@H]2N1C(=O)C1CCC1`, -0.238% (inactive); to `CCCC#Cc1ccc([C@@H]2[C@@H](CO)N3C(=O)CN(C(=O)Nc4ccc(F)cc4)C[C@@H]23)cc1`, 5.06% (inactive). As for `CO[C@@H]1CN(C)C(=O)c2cc(NC(=O)C3CCC3)ccc2OC[C@H](C)N(C(=O)CN(C)C)C[C@@H]1C`, the figure is 1.09% (inactive); as for `COC(=O)c1c(NC(=O)C2CC(C)=C(C)CC2C(=O)O)sc2c1CCCCC2` (stereo not given), -3.38% (inactive). Turning to `COCC(=O)N1CC(=O)N2[C@H](CO)[C@@H](c3ccc(C#CC4CCCCC4)cc3)[C@@H]2C1`, the inhibition is -8.44% (inactive). As for `O=C(C[C@@H]1C=C[C@H](NC(=O)CN2CCOCC2)[C@@H](CO)O1)NCc1cccc(F)c1`, the figure is 12.6% (inactive). As for `Cc1noc(C)c1NC(=O)Nc1ccc2c(c1)C(=O)N([C@H](C)CO)C[C@@H](C)[C@H](CN(C)S(=O)(=O)c1ccc(Cl)cc1)OCCCC[C@H](C)O2`, the figure is -9.02% (inactive). Take `C[C@H](CO)N1C[C@H](C)[C@H](CN(C)S(=O)(=O)c2cccs2)OCCCC[C@H](C)Oc2ccc(NC(=O)CCCN(C)C)cc2C1=O`: the inhibition was 1.4% (inactive).

With `Cc1noc(C)c1S(=O)(=O)N(C)C[C@H]1OCc2cn(nn2)CCCC(=O)N([C@H](C)CO)C[C@H]1C`, the inhibition is -10.8% (inactive). As for `CN1C(=O)c2cc(NC(=O)C3CCCC3)ccc2OC[C@H]2O[C@H](CC(=O)NCc3ccccc3F)CC[C@H]21`, the figure is -2.52% (inactive); as for `Cc1ccc(S(=O)(=O)N[C@@H]2CC[C@@H](CCn3cc(C4CC4)nn3)O[C@@H]2CO)cc1`, 1.11% (inactive).

For `C[C@H]1CN([C@@H](C)CO)C(=O)c2cccc(NC(=O)Nc3ccc(C(F)(F)F)cc3)c2O[C@H]1CN(C)CC1CCCCC1`, the inhibition was 0.766% (inactive).

In the case of `COc1cccc(CC2(CO)CCCN(CC3=Cc4cc(OC)ccc4OC3)C2)c1` (stereo not given), the inhibition is -14.5% (inactive). Consider `N#C[C@H]1[C@@H](c2ccccc2C2=CCCC2)[C@H](CO)N1C(=O)c1cccc(F)c1`, for which the inhibition was 7.35% (inactive). To `C=CCN1C(=O)[C@]2(O[C@H](CCn3cc(CCO)nn3)[C@@H]([Si](C)(C)c3ccc(OC)cc3)[C@@H]2C)c2cc(N3CCOC3=O)ccc21` belongs 10.3% (inactive). Take `O=C(C[C@H]1CC[C@H]2[C@@H](COC[C@@H](O)CN2C(=O)Nc2ccc(C(F)(F)F)cc2)O1)NC1Cc2ccccc2C1`: the inhibition is 9.1% (inactive).
